Converted amounts (≈) assume the structure as drawn. The source made the active and inactive calls. The calls are words filed in the database; no cut-off is given here.
Columns and labels:
[1] = tested on: Globisporangium debaryanum; assay: Antifungal activity against Pythium debaryanum assessed as inhibition of fungal growth; type: functional; details: read-out: ED50 (the source's name)
Method in brief: (§1)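 Poisoned food technique on PDA, final 250, 125, 100, 50, 25 and 10 µg/mL, diluted in acetone from a 1000 µg/mL stock; acetone-only control. A 5 mm × 5 mm plug from the growing edge of a 2-week-old colony was placed at plate centre and incubated at 28 °C until control plates were nearly fully grown. Colony diameter was measured; four replicates per treatment. Inhibition was Abbott-corrected and ED50 taken by probit analysis.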

[2] = tested on: Pythium aphanidermatum; assay: Antifungal activity against Pythium aphanidermatum assessed as inhibition of fungal growth; type: functional; details: read-out: ED50 (the source's name); method in brief: as §1
[3] = tested on: Macrophomina phaseolina; assay: Antifungal activity against Macrophomina phaseolina assessed as inhibition of fungal growth; type: functional; details: read-out: ED50 (the source's name); method in brief: as §1
[4] = tested on: Macrophomina phaseolina; assay: Antifungal activity against Rhizoctonia bataticola assessed as inhibition of fungal growth; type: functional; details: read-out: ED50 (the source's name); method in brief: as §1
[5] = tested on: Rhizoctonia solani; assay: Antifungal activity against Rhizoctonia solani Nees assessed as inhibition of fungal growth; type: functional; details: read-out: ED50 (the source's name); method in brief: as §1
[6] = tested on: Athelia rolfsii; assay: Antifungal activity against Athelia rolfsii assessed as inhibition of fungal growth; type: functional; details: Agroathelia rolfsii; read-out: ED50 (the source's name); method in brief: as §1
[7] = tested on: Athelia rolfsii; assay: Antifungal activity against Athelia rolfsii in tomato plants grown on fungal infested soil assessed as healthy tomato plants stands at 5 % aqueous emulsion of compound measured 35 days after transplanting; type: functional, Agroathelia rolfsii
Method in brief: (§2)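 Tomato greenhouse test. S. rolfsii was grown in potato dextrose broth, then held in water at 20 °C for 3-4 weeks. Inoculum was mixed into autoclaved composted soil (10 flasks per 2.5 kg) and kept about 5-7 days at roughly 25 °C. Aqueous emulsion was incorporated at 5.0 mL per 150 cm3 of soil. Wilting and mortality were scored weekly after transplanting and given as the proportion of symptomless plants. Controls were uninfested soil and infested untreated soil; analysed as repeated measures ANOVA.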

[8] = tested on: Athelia rolfsii; assay: Antifungal activity against Athelia rolfsii in tomato plants grown on fungal infested soil assessed as healthy tomato plants stands at 10 % aqueous emulsion of compound measured 35 days after transplanting; type: functional, Agroathelia rolfsii; method in brief: as §2
[9] = tested on: Athelia rolfsii; assay: Antifungal activity against Athelia rolfsii in tomato plants grown on fungal infested soil assessed as healthy tomato plants stands at 1 % aqueous emulsion of compound measured 35 days after transplanting; type: functional, organism-based; details: Agroathelia rolfsii; method in brief: as §2
[10] = tested on: Athelia rolfsii; assay: Antifungal activity against Athelia rolfsii in tomato plants grown on fungal infested soil assessed as healthy tomato plants stands at 1 % aqueous emulsion of compound measured 7 days after transplanting; type: functional, Agroathelia rolfsii; method in brief: as §2
[11] = tested on: Athelia rolfsii; assay: Antifungal activity against Athelia rolfsii in tomato plants grown on fungal infested soil assessed as healthy tomato plants stands at 0.364 mL ai/150 cm3 of soil measured 35 days after transplanting; type: functional, Agroathelia rolfsii
Method in brief: (§3)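 Greenhouse tomato seedlings in sieved, autoclaved composted soil infested with S. rolfsii chlamydospore inoculum (potato dextrose broth, 27 °C 7 days, then water, 20 °C 3-4 weeks; 10 flasks per 2.5 kg soil; incubated ~25 °C 5-7 days). Moistened infested soil treated with fungicide per 150 cm3 soil. Checks were uninfested soil and untreated infested soil. Wilting and mortality scored weekly to 35 days; proportion symptomless plants; repeated-measures ANOVA.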

[12] = tested on: Athelia rolfsii; assay: Antifungal activity against Athelia rolfsii in tomato plants grown on fungal infested soil assessed as healthy tomato plants stands at 1.46 mL ai/150 cm3 of soil measured 35 days after transplanting; type: functional, Agroathelia rolfsii; method in brief: as §3
[13] = tested on: Athelia rolfsii; assay: Antifungal activity against Athelia rolfsii in tomato plants grown on fungal infested soil assessed as healthy tomato plants stands at 0.728 mL ai/150 cm3 of soil measured 35 days after transplanting; type: functional, Agroathelia rolfsii; method in brief: as §3

## C/C=C/c1cc(C)cc(=O)o1
[1]
  EC50: 95.5 µg/mL (≈ 636 µM)
[2]
  EC50: 102 µg/mL (≈ 680 µM)
[3]
  EC50: 276 µg/mL (≈ 1840 µM)
[4]
  EC50: 361 µg/mL (≈ 2400 µM)
[5]
  EC50: 294 µg/mL (≈ 1950 µM)
[6]
  EC50: 404 µg/mL (≈ 2690 µM)

## CCCCC(CC)c1cc(C)cc(=O)o1 (stereo not given)
[1]
  EC50: 151 µg/mL (≈ 725 µM)
[2]
  EC50: 277 µg/mL (≈ 1330 µM)
[3]
  EC50: 262 µg/mL (≈ 1260 µM)
[4]
  EC50: 303 µg/mL (≈ 1460 µM)
[5]
  EC50: 184 µg/mL (≈ 882 µM)
[6]
  EC50: 349 µg/mL (≈ 1680 µM)

## C=C(C)c1cc(C)cc(=O)o1
[1]
  EC50: 189 µg/mL (≈ 1260 µM)
[2]
  EC50: 337 µg/mL (≈ 2240 µM)
[3]
  EC50: 338 µg/mL (≈ 2250 µM)
[4]
  EC50: 374 µg/mL (≈ 2490 µM)
[5]
  EC50: 206 µg/mL (≈ 1370 µM)
[6]
  EC50: 180 µg/mL (≈ 1200 µM)

## Cc1cc(C(C)C)oc(=O)c1
[1]
  EC50: 437 µg/mL (≈ 2870 µM)
[2]
  EC50: 475 µg/mL (≈ 3120 µM)
[3]
  EC50: 1210 µg/mL (≈ 7930 µM)
[4]
  EC50: 403 µg/mL (≈ 2650 µM)
[5]
  EC50: 437 µg/mL (≈ 2870 µM)
[6]
  EC50: 313 µg/mL (≈ 2060 µM)

## CCCCCCCCCc1cc(C)cc(=O)o1
[1]
  EC50: 284 µg/mL (≈ 1200 µM)
[2]
  EC50: 204 µg/mL (≈ 863 µM)
[3]
  EC50: 352 µg/mL (≈ 1490 µM)
[4]
  EC50: 213 µg/mL (≈ 900 µM)
[5]
  EC50: 130 µg/mL (≈ 551 µM)
[6]
  EC50: 397 µg/mL (≈ 1680 µM)

## CCCCCCc1cc(C)cc(=O)o1
[7]
  Activity: > 60%
[8]
  Activity: 92.4%
[9]
  Activity: inactive
[10]
  Activity: 20%
[1]
  EC50: 14.9 µg/mL (≈ 76.7 µM)
[2]
  EC50: 16.6 µg/mL (≈ 85.5 µM)
[3]
  EC50: 31 µg/mL (≈ 159 µM)
[4]
  EC50: 24.5 µg/mL (≈ 126 µM)
[5]
  EC50: 18.7 µg/mL (≈ 96 µM)
[6]
  EC50: 15.1 µg/mL (≈ 77.7 µM)

## CCCCC(O)(Cn1cncn1)c1ccc(Cl)cc1Cl (stereo not given) [HEXACONAZOLE]
[1]
  EC50: 12.3 µg/mL (≈ 39.1 µM)
[2]
  EC50: 8.47 µg/mL (≈ 27 µM)
[3]
  EC50: 10.5 µg/mL (≈ 33.5 µM)
[4]
  EC50: 4.36 µg/mL (≈ 13.9 µM)
[5]
  EC50: 13 µg/mL (≈ 41.2 µM)
[6]
  EC50: 18.3 µg/mL (≈ 58.4 µM)

## CCCCCCCc1cc(C)cc(=O)o1
[1]
  EC50: 71.7 µg/mL (≈ 344 µM)
[2]
  EC50: 74.6 µg/mL (≈ 358 µM)
[3]
  EC50: 82.2 µg/mL (≈ 394 µM)
[4]
  EC50: 47 µg/mL (≈ 226 µM)
[5]
  EC50: 45 µg/mL (≈ 216 µM)
[6]
  EC50: 30.7 µg/mL (≈ 147 µM)

## CCCc1cc(C)cc(=O)o1
[1]
  EC50: 288 µg/mL (≈ 1890 µM)
[2]
  EC50: 573 µg/mL (≈ 3760 µM)
[3]
  EC50: 329 µg/mL (≈ 2160 µM)
[4]
  EC50: 562 µg/mL (≈ 3700 µM)
[5]
  EC50: 149 µg/mL (≈ 982 µM)
[6]
  EC50: 251 µg/mL (≈ 1650 µM)

## CCc1cc(C)cc(=O)o1
[1]
  EC50: 580 µg/mL (≈ 4200 µM)
[2]
  EC50: 408 µg/mL (≈ 2950 µM)
[3]
  EC50: 267 µg/mL (≈ 1940 µM)
[4]
  EC50: 626 µg/mL (≈ 4530 µM)
[5]
  EC50: 690 µg/mL (≈ 5000 µM)
[6]
  EC50: 665 µg/mL (≈ 4820 µM)

## COCC(=O)N(c1c(C)cccc1C)C(C)C(=O)OC (stereo not given) [METALAXYL]
[11]
  Activity: 34.3 µg/mL
[12]
  Activity: 90.3 µg/mL
[13]
  Activity: 60 µg/mL

## Cc1cc(CC(C)C)oc(=O)c1
[1]
  EC50: 37 µg/mL (≈ 223 µM)
[2]
  EC50: 52.4 µg/mL (≈ 315 µM)
[3]
  EC50: 47.3 µg/mL (≈ 284 µM)
[4]
  EC50: 68.4 µg/mL (≈ 412 µM)
[5]
  EC50: 48.7 µg/mL (≈ 293 µM)
[6]
  EC50: 39.5 µg/mL (≈ 237 µM)

## CCCCCCCCCCc1cc(C)cc(=O)o1
[1]
  EC50: 594 µg/mL (≈ 2370 µM)
[2]
  EC50: 287 µg/mL (≈ 1150 µM)
[3]
  EC50: 548 µg/mL (≈ 2190 µM)
[4]
  EC50: 649 µg/mL (≈ 2590 µM)
[5]
  EC50: 267 µg/mL (≈ 1070 µM)
[6]
  EC50: 562 µg/mL (≈ 2250 µM)

## CCCCCCCCc1cc(C)cc(=O)o1
[1]
  EC50: 175 µg/mL (≈ 786 µM)
[2]
  EC50: 124 µg/mL (≈ 557 µM)
[3]
  EC50: 164 µg/mL (≈ 737 µM)
[4]
  EC50: 132 µg/mL (≈ 595 µM)
[5]
  EC50: 116 µg/mL (≈ 521 µM)
[6]
  EC50: 122 µg/mL (≈ 548 µM)

## CC(C)=Cc1cc(C)cc(=O)o1
[1]
  EC50: 264 µg/mL (≈ 1610 µM)
[2]
  EC50: 206 µg/mL (≈ 1250 µM)
[3]
  EC50: 377 µg/mL (≈ 2300 µM)
[4]
  EC50: 328 µg/mL (≈ 2000 µM)
[5]
  EC50: 286 µg/mL (≈ 1740 µM)
[6]
  EC50: 323 µg/mL (≈ 1960 µM)

## Cc1cc(C)oc(=O)c1
[1]
  EC50: 1140 µg/mL (≈ 9190 µM)
[2]
  EC50: 451 µg/mL (≈ 3630 µM)
[3]
  EC50: 824 µg/mL (≈ 6630 µM)
[4]
  EC50: 1190 µg/mL (≈ 9550 µM)
[5]
  EC50: 493 µg/mL (≈ 3970 µM)
[6]
  EC50: 713 µg/mL (≈ 5740 µM)

## CCCCCc1cc(C)cc(=O)o1
[1]
  EC50: 20.6 µg/mL (≈ 114 µM)
[2]
  EC50: 39.1 µg/mL (≈ 217 µM)
[3]
  EC50: 36.8 µg/mL (≈ 204 µM)
[4]
  EC50: 34.2 µg/mL (≈ 190 µM)
[5]
  EC50: 34.5 µg/mL (≈ 191 µM)
[6]
  EC50: 22.4 µg/mL (≈ 125 µM)

## Cc1cc(CCl)oc(=O)c1
[1]
  EC50: 102 µg/mL (≈ 643 µM)
[2]
  EC50: 122 µg/mL (≈ 769 µM)
[3]
  EC50: 72.1 µg/mL (≈ 455 µM)
[4]
  EC50: 111 µg/mL (≈ 701 µM)
[5]
  EC50: 22.8 µg/mL (≈ 143 µM)
[6]
  EC50: 46.9 µg/mL (≈ 296 µM)

## CCCCc1cc(C)cc(=O)o1
[1]
  EC50: 143 µg/mL (≈ 859 µM)
[2]
  EC50: 227 µg/mL (≈ 1370 µM)
[3]
  EC50: 235 µg/mL (≈ 1410 µM)
[4]
  EC50: 212 µg/mL (≈ 1280 µM)
[5]
  EC50: 50.1 µg/mL (≈ 301 µM)
[6]
  EC50: 78 µg/mL (≈ 469 µM)

Source: ChEMBL document CHEMBL3045854, “Antifungal activity of 4-methyl-6-alkyl-2H-pyran-2-ones” (2006)
